b-catenin transl: modulators of beta-catenin nuclear translocation; HeLa beta-catenin nuclear translocation, immunofluorescence imaging; nuclear translocation activity, % at 5 µM; 190,000 compounds, 0.3% hits; AID 1665;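 active means nuclear translocation activity above 50% at 5 µM, with a well cell count of 50 or more; inconclusive means wells under 50 cells across six images, flagged as toxic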;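 further: per-cell ratio of nuclear to cytoplasmic median beta-catenin stain intensity; plate controls were DMSO negative control for no effect and GSK-3 inhibitor IX positive control for full effect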
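System: HeLa cells, endogenous beta-catenin; compound dosing: 5 µM primary single dose, 0.1% DMSO, 0.02–20 µM confirmation series; incubation: 24 h compound exposure at 37°C, 5% CO2; signal: beta-catenin immunofluorescence imaging with DAPI; evaluation: % activation, nuclear-to-cytoplasmic median beta-catenin signal ratio per cell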
HSV replic up: increases HSV replication in cells; HSV replication augmentation in cells, fold increase; maximum fold increase; 220,000 compounds, 0.005% hits; AID 1956; in the data active means maximum fold increase above about 1.5; inconclusive means no clear call, values can overlap the other calls; tested in PC3 cells
Autophagy HCS: alters autophagy in cells; MEF GFP-LC3 puncta imaging; test concentration mostly 10 µM; 190,000 compounds, 0.98% hits; calls only at 10 µM (by protocol); AID 463193;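 active means percentage of spot-positive cells more than 3 SD above its plate mean, without a fluorescence outlier flag or 80% toxicity; inconclusive means no clear call, values can overlap the other calls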;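 further: spot-positive cell cutoff set from DMSO-treated cells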
MT stabilizer: stabilizes microtubules in HeLa cells; HeLa tubulin immunostaining HCS, 24 h; share of cells brighter than vehicle mean+2SD; % tubulin-high responders, % at 10 µM; 200,000 compounds, 0.83% hits; AID 2205;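 active means plate Z-score above 3 for both tubulin-high and condensed-nucleus cell shares, with cell loss under 80%, at 10 µM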;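 further: anti alpha tubulin signal scored within the nucleus-defined area of each cell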
Insulin prom up: MIN6 insulin promoter up-regulation. AID 1625. MIN6 insulin promoter-GFP reporter, high-content imaging; stronger effect = higher value. z-score at 5 µM. 190,000 compounds, 0.3% hits;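 active means z-score above 3 at 5 µM with at least 500 cells counted in the well; inconclusive means wells under 500 cells, flagged as cytotoxic or low count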
Furin inh: human furin inhibition. P09958. purified furin, fluorogenic substrate cleavage. inhibition, % at 20 µM or 30 µM. 220,000 compounds, 0.061% hits. AID 463115; in the data active means inhibition above about 25%
Target sequence (P09958 108-714 limits assumed): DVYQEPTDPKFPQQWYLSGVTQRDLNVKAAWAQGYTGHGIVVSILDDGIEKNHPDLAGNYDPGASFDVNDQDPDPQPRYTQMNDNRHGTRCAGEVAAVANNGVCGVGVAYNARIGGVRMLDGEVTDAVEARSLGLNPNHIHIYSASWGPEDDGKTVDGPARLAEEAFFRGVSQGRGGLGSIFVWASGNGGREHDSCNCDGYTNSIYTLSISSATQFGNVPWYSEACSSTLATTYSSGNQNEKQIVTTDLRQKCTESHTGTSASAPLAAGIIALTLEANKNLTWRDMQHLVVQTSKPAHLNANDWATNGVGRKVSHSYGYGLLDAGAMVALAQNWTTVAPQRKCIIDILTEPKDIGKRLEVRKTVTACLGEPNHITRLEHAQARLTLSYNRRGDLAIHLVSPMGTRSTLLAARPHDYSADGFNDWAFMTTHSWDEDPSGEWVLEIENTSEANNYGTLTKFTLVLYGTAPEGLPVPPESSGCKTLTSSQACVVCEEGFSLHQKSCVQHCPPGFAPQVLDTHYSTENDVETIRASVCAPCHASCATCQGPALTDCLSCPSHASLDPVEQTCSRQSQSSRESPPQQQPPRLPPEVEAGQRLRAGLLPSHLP
Starred values were filed as active, the others as inactive; i = inactive; ? = inconclusive; . = no result given; + = active, no number. Hits are enriched below; roughly 1.9% of the tested compounds scored in any of these assays.

SMILES | b-catenin transl | HSV replic up | Autophagy HCS | MT stabilizer | Insulin prom up | Furin inh
COc1ccc(NS(=O)(=O)c2cc(NC(=O)c3cccc(OCc4c(C)noc4C)c3)ccc2OC)cc1 | 63.2* | i | i | 13.3* | -1 | 3.5
CCOC(=O)/C=c1\s/c(=C\c2c(OC)ccc3ccccc23)c(=O)n1CC(=O)NCC1CCCO1 (centres undefined) | 190.2* | . | i | 14.0 | -0.32 | 11.1
CCCCCCc1cc2cc(C(=O)Nc3cccc(OC)c3)c(=O)oc2cc1O | -1.2 | i | i | 4.1 | -0.06 | -1.5
Cc1cccc(-c2cc(N)n(-c3ccccc3)n2)c1 | -0.9 | i | i | 1.2 | 0.07 | -17.9
COc1ccc(C(=O)N2CCN(c3cccc(Cl)c3)CC2)cc1 | -1.6 | i | i | 2.3 | -0.62 | -11.6
C/C(CC(=O)NCc1ccco1)=N\NC(=O)COc1ccc(Cl)cc1Cl | 59.3* | i | i | 5.1 | -0.43 | -8.8
Cn1c(SCC(=O)N2CCOCC2)nc2sc3c(c2c1=O)CCCC3 | -0.1 | i | i | 1.9 | -0.72 | -14.4
Cc1ccc(-c2cccc(CN3CCN(C4CCN(C(C)C)CC4)C(CCO)C3)c2)o1 (centres undefined) | 0.9 | i | i | 2.6 | 1.83 | -7.3
CC1CCc2cccc3c2N1c1cc(C#N)c(C#N)cc1O3 (centres undefined) | . | i | + | 15.3 | . | -12.6
FC(F)(F)c1cnc(COc2cc(Cl)cc(Cl)c2)c(Cl)c1 | -0.8 | i | . | . | -0.76 | -4.2
Cc1ccc(Nc2nc(NCCCN3CCOCC3)nc(N)c2[N+](=O)[O-])cc1C | -0.2 | i | i | 3.8 | -0.82 | 5.3
COCc1cc(/C=N\NC(=O)c2ccc(Cl)cc2)ccc1OC | 0.7 | i | i | 1.7 | 0.04 | 2.2
CNC(=O)c1cc2cc(Cl)cc(OC)c2oc1=O | . | i | i | 1.3 | . | -20.1
CCOc1ccc(/C(O)=C2/C(=O)C(=O)N(CCN(CC)CC)C2c2cccs2)cc1 (centres undefined) | 1.0 | i | . | . | -0.17 | -20.5
O=C(C1CCN(Cc2ccc(F)cc2)CC1)N1CCN(C/C=C/c2ccccc2)CC1 | 0.5 | i | i | 4.2 | -0.11 | -28.8
CCOC(=O)CNC(=O)c1ccc(C#CC2(O)CCCCC2)cc1 | -2.6 | i | i | 1.8 | 0.26 | -13.7
CN1CCc2c(sc3nc(SCC(=O)N4CCOCC4)nc(N)c23)C1 | 1.1 | i | + | 4.0 | 0.62 | -42.2
O=C(c1cnc(N2CCN(c3ccccn3)CC2)c2ccccc12)N1CCN(c2cccc(Cl)c2)CC1 | -1.4 | i | i | 2.3 | . | -12.8
Cc1ccc(C)c(N2CCN(C(=O)CN3C(=S)NC(C)(C)CC3C)CC2)c1 (centres undefined) | 2.0 | i | i | 3.7 | -0.21 | -30.4
O=C(CSc1nc(-c2ccccc2)c(-c2ccccc2)[nH]1)NCCN1C(=O)CSC1=O | 7.3 | i | i | 18.9* | -0.3 | -9.6
COc1ccc(S(=O)(=O)N2CCCC(C(=O)NCc3ccco3)C2)cc1Cl (centres undefined) | . | i | i | 1.2 | 1.45 | -10.1
COc1ccc(NC(=O)c2ccccc2)c([N+](=O)[O-])c1 | -2.2 | i | i | 4.1 | 0.76 | -21.8
O=Cc1ccccc1OCCOc1ccccc1C=O | . | i | + | 3.7 | . | -4.0
CCc1sc2nc(SCC(=O)Nc3cc(C)on3)n(-c3cccc(OC)c3)c(=O)c2c1C | 0.0 | i | + | 5.8 | 0.17 | -8.5
CC(C)(C)c1ccc(C2=CC(c3ccccc3F)n3ncnc3N2)cc1 (centres undefined) | . | i | . | . | . | .
SMILES | b-catenin transl | HSV replic up | Autophagy HCS | MT stabilizer | Insulin prom up | Furin inh
O=C(Nc1ccc(S(=O)(=O)N2CCCC2)cc1)C1CCCN1C(=O)c1cccs1 (centres undefined) | -1.1 | i | i | 2.7 | 2.38 | -27.9
Cc1ccccc1Cn1c(=N)n(CC(O)c2ccco2)c2ccccc21 (centres undefined) | 0.0 | i | i | 2.1 | -1.12 | -25.2
COc1ccc(-c2cc(C(=O)N3CCN(c4ccccc4)CC3)c3ccccc3n2)cc1 | 113.4* | i | i | 16.8* | 0.26 | -21.3
CCC1=NN(C(=O)Cc2ccc(OC)cc2)C(O)(C(F)(F)F)C1 (centres undefined) | -1.8 | i | i | 3.4 | 0.13 | -20.0
O=C(COc1ccccc1-c1ccccc1)N/N=C/c1ccncc1 | 1.2 | i | i | 3.5 | -0.07 | -21.3
COc1ccc(CNCCNC(=O)c2nonc2N)cc1OC | -1.0 | i | i | 4.0 | 0.13 | -18.7
CCc1ccc(NSc2ccccc2[N+](=O)[O-])cc1 | 1.0 | i | i | 46.2* | -0.07 | 6.5
Oc1ccccc1/C=N/Nc1cccc2cccnc12 | -0.5 | i | + | 2.5 | -0.59 | -11.2
CCCCCCc1cc2cc(C(=O)Nc3ccc(OC)cc3)c(=O)oc2cc1O | -0.3 | i | + | 2.1 | -4.12 | -16.0
Cc1ccc(/C=C2/NC(=O)N(c3ccccc3)C2=O)o1 | -0.9 | i | i | 1.5 | 0.13 | 3.4
c1ccc2c(c1)oc1c(NCCCn3ccnc3)ncnc12 | 0.0 | i | + | 1.6 | -0.31 | -3.3
CCOC(=O)c1[nH]c(C)c(C(=O)Nc2ccc(F)cc2)c1C | . | i | i | 2.7 | -0.05 | -20.2
COc1ccc(/C=N/NC(=O)CCn2c3ccccc3c3ccccc32)cc1O | 52.9* | i | i | 18.5* | -0.28 | -14.8
Cc1nn(-c2ccccc2)c2c1C(c1ccc(O)c(O)c1)N1C(=N2)C(Nc2ccccc2)=Nc2ccccc21 (centres undefined) | 1.1 | i | + | 2.6 | 0.25 | -22.0
COc1cccc(NC(=O)c2ccc(NCCCN3CC(C)CC(C)C3)c([N+](=O)[O-])c2)c1 (centres undefined) | 0.7 | i | + | 2.7 | -0.81 | 0.1
Cc1noc(C)c1COc1cccc(C(=O)OCC(=O)N2CC(=O)Nc3ccccc32)c1 | 0.2 | i | + | 38.8* | -0.37 | -13.8
O=C(Cc1csc(Nc2nc(=S)[nH]c3ccccc23)n1)NCCCN1CCN(c2ccccc2F)CC1 | -0.8 | i | + | 2.1 | -0.46 | -21.8
COc1ccc(-c2[nH]n(-c3ccc([N+](=O)[O-])cc3)c(=O)c2C=NCc2ccncc2)cc1 | 3.0 | i | i | 1.3 | 0.41 | -12.4
O=C(COc1ccccc1-c1ccccc1)N/N=C/c1cccnc1 | 46.3 | i | i | 14.1* | 0.65 | -18.0
CCCc1cc(=O)oc2cc(OCc3ccc(OC)cc3)c(Cl)cc12 | 4.1 | i | i | 4.3 | 0.74 | -7.4
Cc1ccc(C(=O)NCCCn2ccnc2)cc1[N+](=O)[O-] | -1.1 | i | i | 2.4 | 5.54* | -16.9
Cc1cc(NC(=O)CSc2nnc(C3CC3)n2C)no1 | . | i | i | 4.5 | 0.49 | -22.6

Bioassay records: PubChem, several laboratories
